Assay results reported in ChEMBL document CHEMBL4177755, “Combating Drug-Resistant Fungi with Novel Imperfectly Amphipathic Palindromic Peptides” (J Med Chem, 2018).

Columns and labels:
[1] = tested on: Staphylococcus aureus; assay: Bactericidal activity against Staphylococcus aureus ATCC 25923; format: functional; conditions: read-out: MBC99.9
Outline: (§1)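 Wells from the 24 h, 37 °C MHB microdilution plates (bacteria at a final (0.5−1) × 10^5 CFU/mL; peptide diluted in 0.2% BSA) were plated on agar and incubated overnight. MBC is the lowest concentration killing >99.9% of cells. Each test was reproduced at least 3 times.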

[2] = tested on: Candida albicans; assay: Antifungal activity against fluconazole-resistant Candida albicans 56452 after 48 hrs by broth microdilution method; format: functional; conditions: Candida albicans, 56452, 48 h
Outline: (§2)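 Modified CLSI M27-A2 broth microdilution. Yeast at (0.5−1) × 10^3 CFU/mL in MOPS-buffered RPMI 1640 was mixed 1:1 with peptide serially diluted in 0.2% BSA and incubated 48 h at 28 °C. Absorbance was read at 492 nm; MIC is the lowest concentration inhibiting 95% of growth. Triplicate, three biological replicates.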

[3] = tested on: Candida albicans; assay: Antifungal activity against Candida albicans SP3931 after 48 hrs by broth microdilution method; format: functional; conditions: SP3931, 48 h; outline: as §2
[4] = tested on: Candida albicans; assay: Fungicidal activity against Candida albicans SP3903 after 96 hrs; format: functional; conditions: SP3903, 96 h, read-out: MFC99.9
Outline: (§3)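 After the 48 h, 28 °C broth microdilution in MOPS-buffered RPMI 1640 (inoculum (0.5−1) × 10^3 CFU/mL), 50 μL from each well was plated on YM agar for a further 48 h at 28 °C. MFC is the lowest concentration killing at least 99.9% of cells. Triplicate, three biological replicates.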

[5] = tested on: Erythrocyte; assay: Hemolytic activity in human RBC after 1 hr; format: ADME, cell-based
Outline: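 Fresh human erythrocytes, diluted 10-fold in PBS pH 7.4, were mixed with equal volumes of peptide and held 1 h at 37 °C. After centrifugation at 1000g, supernatant hemoglobin was read at 576 nm. PBS set 0% and 0.1% Triton X-100 set 100% lysis. MHC is the concentration causing 10% hemolysis. At least three experiments were run, each in technical triplicate.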

[6] = tested on: Candida albicans; assay: Antifungal activity against Candida albicans cgmcc 2.2086 in presence of ZnCl2 by broth dilution method; format: functional
[7] = tested on: Candida albicans; assay: Fungicidal activity against Candida albicans SP3931 after 96 hrs; format: functional; conditions: SP3931, 96 h, read-out: MFC99.9; outline: as §3
[8] = tested on: Staphylococcus aureus; assay: Antibacterial activity against Staphylococcus aureus ATCC 25923 after 24 hrs; format: functional; conditions: ATCC 25923, 24 h
Outline: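 Modified NCCLS broth microdilution. Mid-log bacteria at (0.5−1) × 10^5 CFU/mL in MHB were mixed 1:1 with peptide serially diluted in 0.2% BSA and incubated 24 h at 37 °C. Absorbance was read at 492 nm; MIC is the lowest concentration inhibiting 95% of growth. At least 3 repeats.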

[9] = Cytotoxicity against mouse RAW264.7 cells assessed as cell viability at 2 to 64 uM after 24 hrs by MTT assay relative to control; format: cell-based; conditions: read-out: Activity
Outline: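 MTT viability assay. RAW264.7 or HEK293T cells at (1.0−2.0) × 10^5 per well were exposed to a peptide concentration series for 24 h at 37 °C in 5% CO2. MTT was then added at 0.5 mg/mL final for 4 h; formazan was dissolved in DMSO and read at 570 nm. Results average three independent trials.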

[10] = Antibacterial activity against Salmonella pullorum ATCC 7913 after 24 hrs; format: functional, Salmonella enterica subsp. enterica serovar Pullorum; conditions: Salmonella enterica, ATCC 7913, 24 h
Outline: (§4)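 Broth microdilution. Mid-log bacteria in MHB at a final (0.5−1) × 10^5 CFU/mL were mixed with equal volumes of peptide serially diluted in 0.2% BSA. Plates were incubated 24 h at 37 °C and read at A492. MIC is the lowest concentration inhibiting 95% of growth. Each test was repeated at least 3 times.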

[11] = tested on: Escherichia coli; assay: Antibacterial activity against Escherichia coli ATCC 25922 after 18 hrs in presence of NH4Cl by broth dilution method; format: functional; conditions: ATCC 25922, 18 h
[12] = tested on: Candida albicans; assay: Fungicidal activity against Candida albicans cgmcc 2.2086 after 96 hrs; format: functional; conditions: cgmcc 2.2086, 96 h, read-out: MFC99.9; outline: as §3
[13] = tested on: Candida albicans; assay: Fungicidal activity against Candida albicans SP3876 after 96 hrs; format: functional; conditions: SP3876, 96 h, read-out: MFC99.9; outline: as §3
[14] = tested on: Candida tropicalis; assay: Fungicidal activity against Candida tropicalis cgmcc 2.1975 after 96 hrs; format: functional; conditions: cgmcc 2.1975, 96 h, read-out: MFC99.9
Outline: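 Wells from the 48 h, 28 °C RPMI 1640/MOPS microdilution plates were plated on YM agar and incubated a further 48 h at 28 °C. MFC is the lowest concentration killing at least 99.9% of cells. Run in triplicate with three biological replicates.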

[15] = tested on: Candida albicans; assay: Fungicidal activity against fluconazole-resistant Candida albicans 56214 after 96 hrs; format: functional; conditions: Candida albicans, 56214, 96 h; read-out: MFC99.9; outline: as §3
[16] = tested on: Staphylococcus aureus; assay: Bactericidal activity against methicillin-resistant Staphylococcus aureus ATCC 4330; format: functional; conditions: read-out: MBC99.9
Outline: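 Bacteria at (0.5−1) × 10^5 CFU/mL in MHB were exposed to serially diluted peptide (0.2% BSA) for 24 h at 37 °C, then 50 μL aliquots were plated on agar overnight. MBC is the lowest concentration killing >99.9% of cells. At least 3 repeats.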

[17] = tested on: Staphylococcus epidermidis; assay: Bactericidal activity against Staphylococcus epidermidis ATCC 12228; format: functional; conditions: read-out: MBC99.9; outline: as §1
[18] = tested on: Candida albicans; assay: Antifungal activity against fluconazole-resistant Candida albicans 17546 after 48 hrs by broth microdilution method; format: functional; conditions: Candida albicans, 17546, 48 h; outline: as §2
[19] = tested on: Escherichia coli; assay: Antibacterial activity against Escherichia coli ATCC 25922 after 18 hrs in presence of CaCl2 by broth dilution method; format: functional; conditions: ATCC 25922, 18 h
[20] = tested on: Candida albicans; assay: Fungicidal activity against Candida albicans isolated from alveolar fluid after 96 hrs; format: functional; conditions: read-out: MFC99.9; outline: as §3
[21] = tested on: Candida albicans; assay: Antifungal activity against Candida albicans isolated from alveolar fluid after 48 hrs by broth microdilution method; format: functional; outline: as §2
[22] = tested on: Escherichia coli; assay: Antibacterial activity against Escherichia coli ATCC 25922 after 24 hrs; format: functional; conditions: ATCC 25922, 24 h; outline: as §4
[23] = tested on: Candida albicans; assay: Antifungal activity against Candida albicans cgmcc 2.2086 in presence of KCl by broth dilution method; format: functional
[24] = tested on: Candida albicans; assay: Fungicidal activity against fluconazole-resistant Candida albicans 56452 after 96 hrs; format: functional; conditions: Candida albicans, 56452, 96 h; read-out: MFC99.9; outline: as §3
[25] = tested on: Escherichia coli; assay: Bactericidal activity against Escherichia coli 1005; format: functional; conditions: read-out: MBC99.9; outline: as §1
[26] = tested on: Escherichia coli; assay: Antibacterial activity against Escherichia coli 1005 after 24 hrs; format: functional; conditions: Escherichia coli, 1005, 24 h; outline: as §4
[27] = tested on: Candida albicans; assay: Antifungal activity against Candida albicans cgmcc 2.2086 in presence of NaCl by broth dilution method; format: functional
[28] = tested on: Escherichia coli; assay: Bactericidal activity against Escherichia coli ATCC 25922; format: functional; conditions: read-out: MBC99.9; outline: as §1
[29] = tested on: Escherichia coli; assay: Antibacterial activity against Escherichia coli ATCC 25922 after 18 hrs in presence of NaCl by broth dilution method; format: functional; conditions: ATCC 25922, 18 h
[30] = tested on: Escherichia coli; assay: Antibacterial activity against Escherichia coli ATCC 25922 after 18 hrs in presence of KCl by broth dilution method; format: functional; conditions: ATCC 25922, 18 h

Row | Substance | MBC [1] [µM] | MIC95 [2] [µM] | MIC95 [3] [µM] | MFC [4] [µM] | HC10 [5] [µM] | MIC [6] [µM] | MFC [7] [µM] | MIC95 [8] [µM] | viability at 24 h, up to 64 µM [9] [%] | MIC95 [10] [µM] | MIC [11] [µM] | MFC [12] [µM] | MFC [13] [µM] | MFC [14] [µM] | MFC [15] [µM] | MBC [16] [µM] | MBC [17] [µM] | MIC95 [18] [µM] | MIC [19] [µM] | MFC [20] [µM] | also measured
1 | H-RRWRWWWRWRR-NH2 | 8 | 4 | 4 | 4 | > 128 | 4 | 8 | 4 | 70 to 80 | 2 | 4 | 8 | 4 | 4 | 8 | 8 | 8 | 4 | 8 | 8 | MIC95 [21]: 4 µM; MIC95 [22]: 4 µM; MIC [23]: 8 µM; MFC [24]: 4 µM; MBC [25]: 4 µM; MIC95 [26]: 4 µM; MIC [27]: 8 µM; MBC [28]: 4 µM; MIC [29]: 4 µM; MIC [30]: 4 µM
2 | H-RRIRIIIRIRR-NH2 | 8 | 1 | 2 | 1 | > 128 | 2 | 4 | 4 | > 85 | 2 | 4 | 2 | 1 | 2 | 2 | 4 | 4 | 2 | 8 | 4 | MIC95 [21]: 2 µM; MIC95 [22]: 4 µM; MIC [23]: 2 µM; MFC [24]: 1 µM; MBC [25]: 4 µM; MIC95 [26]: 4 µM; MIC [27]: 4 µM; MBC [28]: 4 µM; MIC [29]: 4 µM; MIC [30]: 4 µM
3 | H-RFRFFFRFR-NH2 | 8 | 4 | 8 | 4 | > 128 | 8 | 16 | 4 | 70 to 80 | 2 | 4 | 16 | 8 | 4 | 16 | 4 | 8 | 4 | 4 | 16 | MIC95 [21]: 8 µM; MIC95 [22]: 4 µM; MIC [23]: 32 µM; MFC [24]: 4 µM; MBC [25]: 8 µM; MIC95 [26]: 4 µM; MIC [27]: 32 µM; MBC [28]: 8 µM; MIC [29]: 4 µM; MIC [30]: 4 µM
